B1: Osa-1-4 twister ribozyme (parent)
chain: CCGCCUAACACUGCCAAUGCCGGUCCCAAGCCCGGAUAAAAGUGGAGGGGGCGG

Variants of B1 are the subject of this data set. Nature of the data set: self-cleavage, relative activity (ratio to wild type); higher = more cleavage; co-transcriptional. The gist of the method:
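A DNA template was synthesised for a 54-nucleotide twister ribozyme from Oryza sativa, with 97 % wild-type base and 1 % of each other base at each of the 48 positions downstream of the cleavage site. The ribozyme cleaved itself co-transcriptionally during 2 h of in vitro transcription at 37 °C. Reverse transcription with a template-switching oligonucleotide, PCR amplification and deep sequencing followed, and cleavage status came from reads with or without upstream sequence. Relative activity is the fraction cleaved normalised to wild type.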
Regarding CCGCCUAACACUGCCAAUGCCGGUCCCAAGCCCGGAUAAAAUUGGAGGCGGCGG [G42U G49C], the self-cleavage turned out to be 0.03. As to CCGCCUAACACUGCCAAUGCCGGUCCCAAGCCCGGAUAAAAUUGGAGGUGGCGG [G42U G49U], the self-cleavage was 0.04. The same measure for CCGCCUAACACUGCCAAUGCCGGUCCCAAGCCCGGAUAAAAUUGGAGGAGGCGG [G42U G49A]: 0.04. Take CCGCCUAACACUGCCAAUGCCGGUCCCAAGCCCGGAUAAAAUUGGAGGGGGCCG [G42U G53C]: the self-cleavage is 0.05.

On to CCGCCUAACACUGCCAAUGCCGGUCCCAAGCCCGGAUAAAAUUGGAGGGGGCAG [G42U G53A], for which the self-cleavage was found to be 0.1. With CCGCCUAACACUGCCAAUGCCGGUCCCAAGCCCGGAUAAAAUUGGAGGGGGCUG [G42U G53U], the self-cleavage was 0.08. The figure for CCGCCUAACACUGCCAAUGCCGGUCCCAAGCCCGGAUAAAAUGGGAGGGGGCGG [G42U U43G] is 0.09; for CCGCCUAACACUGCCAAUGCCGGUCCCAAGCCCGGAUAAAAUAGGAGGGGGCGG [G42U U43A] it is 0.08. For the variant CCGCCUAACACUGCCAAUGCCGGUCCCAAGCCCGGAUAAAAUCGGAGGGGGCGG [G42U U43C], the self-cleavage stood at 0.09. The figure for CCGCCUAACACUGCCAAUGCCGGUCCCAAGCCCGGAUAAAAUUGGAGCGGGCGG [G42U G48C] is 0.03; for CCGCCUAACACUGCCAAUGCCGGUCCCAAGCCCGGAUAAAAUUGGAGAGGGCGG [G42U G48A] it is 0.03; for CCGCCUAACACUGCCAAUGCCGGUCCCAAGCCCGGAUAAAAUUGGAGUGGGCGG [G42U G48U] it is 0.03. The same measure for CCGCCUAACACUGCCAAUGCCGGUCCCAAGCCCGGAUAAAAUUGGAGGGGGCGU [G42U G54U]: 0.37; for CCGCCUAACACUGCCAAUGCCGGUCCCAAGCCCGGAUAAAAUUGGAGGGGGCGA [G42U G54A]: 0.14; for CCGCCUAACACUGCCAAUGCCGGUCCCAAGCCCGGAUAAAAUUGGAGGGGGCGC [G42U G54C]: 0.15.

Regarding CCGCCUAACACUGCCAAUGCCGGUCCCAAGCCCGGAUAAAAUUUGAGGGGGCGG [G42U G44U], the self-cleavage stood at 0.15.

With CCGCCUAACACUGCCAAUGCCGGUCCCAAGCCCGGAUAAAAGUAGAGGGGGCGG [G44A], the self-cleavage turned out to be 0.97. With CCGCCUAACACUGCCAAUGCCGGUCCCAAGCCCGGAUAAAAUUGAAGGGGGCGG [G42U G45A], the self-cleavage came out at 0.05. Take CCGCCUAACACUGCCAAUGCCGGUCCCAAGCCCGGAUAAAAUUGUAGGGGGCGG [G42U G45U]: the self-cleavage is 0.04.

Take CCGCCUAACACUGCCAAUGCCGGUCCCAAGCCCGGAUAAAAUUGCAGGGGGCGG [G42U G45C]: the self-cleavage was 0.03. The same measure for CCGCCUAACACUGCCAAUGCCGGUCCCAAGCCCGGAGAAAAUUGGAGGGGGCGG [G42U U37G]: 0.15; for CCGCCUAACACUGCCAAUGCCGGUCCCAAGCCCGGACAAAAUUGGAGGGGGCGG [G42U U37C]: 0.11. The same measure for CCGCCUAACACUGCCAAUGCCGGUCCCAAGCCCGGAAAAAAUUGGAGGGGGCGG [G42U U37A]: 0.09; for CCGCCUAACACUGCCAAUGCCGGUCCCAAGCCCGGAUAAAAUUGGAUGGGGCGG [G42U G47U]: 0.03.

Take CCGCCUAACACUGCCAAUGCCGGUCCCAAGCCCGGAUAAAAUUGGACGGGGCGG [G42U G47C]: the self-cleavage stood at 0.02. In the case of CCGCCUAACACUGCCAAUGCCGGUCCCAAGCCCGGAUAAAAUUGGAAGGGGCGG [G42U G47A], the self-cleavage was found to be 0.05.

Consider CCGCCUAACACAGCCAAUGCCGGUCCCAAGCCCGGAUAAAAUUGGAGGGGGCGG [G42U U12A], for which the self-cleavage turned out to be 0.06. Turning to CCGCCUAACACCGCCAAUGCCGGUCCCAAGCCCGGAUAAAAUUGGAGGGGGCGG [G42U U12C], the self-cleavage was determined as 0.05. As for CCGCCUAACACGGCCAAUGCCGGUCCCAAGCCCGGAUAAAAUUGGAGGGGGCGG [G42U U12G], the self-cleavage was found to be 0.06.

Turning to CCGCCUAACACUGCCAAUGCCGGUCCCAAGCCCGGAUAAAAUUGGAGGGGACGG [G42U G51A], the self-cleavage was found to be 0.1.

Take CCGCCUAACACUGCCAAUGCCGGUCCCAAGCCCGGAUAAAAUUGGAGGGGCCGG [G42U G51C]: the self-cleavage was determined as 0.04. The figure for CCGCCUAACACUGCCAAUGCCGGUCCCAAGCCCGGAUAAAAUUGGAGGGGUCGG [G42U G51U] is 0.07; for CCGCCUAACACUGCCAAAGCCGGUCCCAAGCCCGGAUAAAAUUGGAGGGGGCGG [G42U U18A] it is 0.29. The figure for CCGCCUAACACUGCCAAGGCCGGUCCCAAGCCCGGAUAAAAUUGGAGGGGGCGG [G42U U18G] is 0.28; for CCGCCUAACACUGCCAACGCCGGUCCCAAGCCCGGAUAAAAUUGGAGGGGGCGG [G42U U18C] it is 0.23; for CCGCCUAACACUGCCAAUGCCGGUCCCAAGCCCGGAUAAAAGCGGAGGGGGCGG [U43C] it is 0.64. The figure for CCGCCUAACACUGCCAAUGCCGGUCCCAAGCCCGGAUAAAAGAGGAGGGGGCGG [U43A] is 0.93.

Regarding CCGCCUAACACUGCCAAUGCCGGUCCCAAGCCCGGAUAAAAGGGGAGGGGGCGG [U43G], the self-cleavage turned out to be 0.67. The figure for CCGCCUAACACUGCCAAUGCCGGUCCCAAGCCCGGAUAAAAGUAUAGGGGGCGG [G44A G45U] is 0.07; for CCGCCUAACACUGCCAAUGCCGGUCCCAAGCCCGGAUAAAAGUAAAGGGGGCGG [G44A G45A] it is 0.16. In the case of CCGCCUAACACUGCCAAUGCCGGUCCCAAGCCCGGAUAAAAGUACAGGGGGCGG [G44A G45C], the self-cleavage stood at 0.07. The same measure for CCGCCUAACACUGCCAAUGCCGGUCCCAAGCCCGGAUAAAAUUGGAGGGAGCGG [G42U G50A]: 0.32; for CCGCCUAACACUGCCAAUGCCGGUCCCAAGCCCGGAUAAAAUUGGAGGGCGCGG [G42U G50C]: 0.1; for CCGCCUAACACUGCCAAUGCCGGUCCCAAGCCCGGAUAAAAUUGGAGGGUGCGG [G42U G50U]: 0.12. Take CCGCCUAACACUGCCAAUGCCGGUCCCAAGCCCGGAUAAAAGUAGAAGGGGCGG [G44A G47A]: the self-cleavage turned out to be 0.13. For the variant CCGCCUAACACUGCCAAUGCCGGUCCCAAGCCCGGAUAAAAGUAGACGGGGCGG [G44A G47C], the self-cleavage turned out to be 0.09. The same measure for CCGCCUAACACUGCCAAUGCCGGACCCAAGCCCGGAUAAAAUUGGAGGGGGCGG [G42U U24A]: 0.03. The same measure for CCGCCUAACACUGCCAAUGCCGGGCCCAAGCCCGGAUAAAAUUGGAGGGGGCGG [G42U U24G]: 0.02; for CCGCCUAACACUGCCAAUGCCGGCCCCAAGCCCGGAUAAAAUUGGAGGGGGCGG [G42U U24C]: 0.03.
